According to ChEMBL document CHEMBL5380783, “N-Substituted l-Iminosugars for the Treatment of Sanfilippo Type B Syndrome” (J Med Chem, 2023):
One block for each compound: values may come before it. Activity calls are given as the source filed them. The calls are words filed in the database; no cut-off is given here.

What was measured:
HeLa = test: Cytotoxicity against human HeLa cells assessed as reduction in cell viability at 20 uM incubated for 48 hrs by trypan blue exclusion method; format: functional, cell-based
How it was run: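 HeLa cells seeded at 100,000 per well and grown overnight in complete RPMI. Exposed to 20 μM compound in the same medium for 48 h at 37 °C; untreated mock as control. Cells trypsinized, live cells counted by trypan blue exclusion on an automated counter. Means of three independent experiments, each in triplicate, with s.e.m.; Student's t-test, p < 0.05.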

[1] = system: Alpha-N-acetylglucosaminidase (Homo sapiens), P54802 [UNDEFINED MUTATION]; test: Nonactive chaperone activity against mutated NAGLU in Sanfilippo-B patient derived human fibroblast cells assessed as co-localization of NAGLU with lysosomes by measuring NAGLU/Lamp1-positive structures at 20 uM incubated for 48 hrs by indirect immunofluorescence staining based analysis; format: cell-based
Chain of Alpha-N-acetylglucosaminidase (Homo sapiens), P54802 [UNDEFINED MUTATION] (P54802 whole entry, looked up, stated change not applied): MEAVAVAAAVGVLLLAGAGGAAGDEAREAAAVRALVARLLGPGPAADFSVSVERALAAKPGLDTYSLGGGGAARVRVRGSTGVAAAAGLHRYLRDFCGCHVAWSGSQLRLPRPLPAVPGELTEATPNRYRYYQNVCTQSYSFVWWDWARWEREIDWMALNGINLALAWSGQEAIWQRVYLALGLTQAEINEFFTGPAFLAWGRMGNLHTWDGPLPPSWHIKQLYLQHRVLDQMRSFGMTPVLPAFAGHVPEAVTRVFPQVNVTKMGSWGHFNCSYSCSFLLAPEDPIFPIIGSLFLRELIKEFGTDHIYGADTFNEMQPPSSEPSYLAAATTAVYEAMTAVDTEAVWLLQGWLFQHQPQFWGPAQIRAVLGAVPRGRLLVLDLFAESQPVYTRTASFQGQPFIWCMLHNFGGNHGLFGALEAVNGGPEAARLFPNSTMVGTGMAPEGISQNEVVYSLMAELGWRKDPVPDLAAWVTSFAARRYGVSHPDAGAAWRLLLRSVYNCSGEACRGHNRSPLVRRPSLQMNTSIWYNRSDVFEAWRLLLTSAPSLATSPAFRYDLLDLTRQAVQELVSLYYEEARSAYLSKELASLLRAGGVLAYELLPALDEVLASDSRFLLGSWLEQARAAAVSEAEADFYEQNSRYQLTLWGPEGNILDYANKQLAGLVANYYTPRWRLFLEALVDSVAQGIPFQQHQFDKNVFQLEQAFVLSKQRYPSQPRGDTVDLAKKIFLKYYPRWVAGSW
How it was run: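 HDFa and MPS IIIB fibroblasts, with or without (mock) 20 μM compound, for 48 h on coverslips. Co-stained for NAGLU and Lamp1 with DAPI, confocal imaging. NAGLU–lysosome co-localization quantified as mean fluorescence relative to untreated cells, 50 random cells from three experiments.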

SK-N-BE(2) [2] = test: Inhibition of lysosomal defects in NAGLU-silenced human SK-NBE cell clones assessed as dispersion of lysosomes all over the cytoplasm at 20 uM incubated for 48 hrs by LAMP1 staining based indirect immunofluorescence assay; format: functional
How it was run: (§1)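 Control and NAGLU-silenced SK-NBE clones grown on coverslips with 20 μM compound for 48 h. Fixed in 3.7% formaldehyde, permeabilized with saponin/BSA buffer, stained with anti-Lamp1 or anti-HS 10E4 for 1 h, then Alexa secondaries. Confocal imaging with 63× objective. Scored as percent cells with enlarged Lamp1 structures or membrane HS, plus mean fluorescence intensity, over 50 random cells from three experiments.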

SK-N-BE(2) [3] = test: Upregulation of NAGLU protein expression in NAGLU-silenced human SK-NBE cell clones at 20 uM incubated for 24 hrs by western blot analysis; format: functional, cell-based
How it was run: (§2)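 Western blot of control SK-NBE clone and NAGLU-shRNA SK-NBE clone (RPMI, 10% FBS, puromycin 0.7 μg/mL) after 24 h at 20 μM. Lysis, Bradford assay, 50 μg per lane, nitrocellulose transfer, anti-NAGLU antibody overnight at 4 °C, HRP secondary and ECL. GAPDH re-probe for loading.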

SK-N-BE(2) [4] = test: Effect on lysosome size and distribution in human SK-NBE cell clone assessed as at 20 uM incubated for 48 hrs by LAMP1 staining based indirect immunofluorescence assay; format: functional; how it was run: as §1
SK-N-BE(2) [5] = test: Effect on heparan sulfate changes in human SK-NBE cell membrane at 20 uM incubated for 48 hrs by indirect immunofluorescence staining analysis; format: functional, cell-based; how it was run: as §1
IB3-1 = test: Cytotoxicity against human IB3-1 cells assessed as induction of apoptosis upto 100 uM; format: toxicity, cell-based; settings: ib3-1, 100 µM
[6] = Cytotoxicity against human CuFi cells assessed as induction of apoptosis upto 100 uM; format: toxicity, cell-based
SK-N-BE(2) [7] = test: Inhibition of amyloid beta (1 to 42) accumulation in cytoplasm of NAGLU-silenced human SK-NBE cell clones at 20 uM incubated for 48 hrs by indirect immunofluorescence staining based analysis; format: functional
How it was run: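 NAGLU-silenced SK-NBE clone on coverslips, exposed to 20 μM compound for 48 h. Cells fixed in formaldehyde, permeabilized with saponin, stained with anti-Aβ1-42 antibody and fluorescent secondary, imaged by confocal microscopy. Cells bearing Aβ1-42-positive structures counted among 50 random cells from three independent experiments; untreated clone as comparator.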

HaCaT = test: Cytotoxicity against human HaCaT cells assessed as induction of apoptosis upto 100 uM; format: toxicity, cell-based
[8] = system: Alpha-N-acetylglucosaminidase (Homo sapiens), P54802 [UNDEFINED MUTATION]; test: (§3) Stabilization of mutated NAGLU in Sanfilippo-B patient derived human fibroblast cells assessed as increase in NAGLU activity using 4-methylumbelliferyl-N-acetyl-alpha-D-glucosaminide as substrate at 20 uM cells pretreated for 2 hrs with substrate followed by compound addition by fluorescence based analysis; format: cell-based
How it was run: (§4)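 Pellets of 5 × 10^5 MPS IIIB or HDFa fibroblasts lysed by 10 freeze–thaw cycles and clarified at 4 °C; protein by Lowry. Lysate incubated 2 h with 2 mM 4-methylumbelliferyl-N-acetyl-α-D-glucosaminide stock in 0.2 M Na-acetate pH 4.5, compound added at 20 μM. Activity normalized to protein, expressed as nmol substrate hydrolysed per h per mg.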

Fibroblast [9] = test: Inhibition of heparan sulfate accumulation on cell membrane in MPS-1 patient derived human fibroblast cells at 40 uM incubated for 48 hrs by indirect immunofluorescence staining analysis; format: functional, cell-based
How it was run: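 MPS I patient fibroblasts grown on coverslips with 40 μM compound for 48 h. Immunostained for HS (10E4) and Lamp1 with DAPI, imaged by confocal microscopy. Mean fluorescence intensity expressed relative to untreated cells, 50 random cells from three independent experiments.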

Fibroblast [10] = test: Upregulation of NAGLU protein expression in Sanfilippo-B patient derived human fibroblast cells at 20 uM incubated for 24 hrs by western blot analysis; format: functional, cell-based
How it was run: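 Sanfilippo B patient fibroblasts in DMEM, 10% FBS, treated 24 h with 20 μM compound. Lysates (50 μg per lane) blotted with anti-NAGLU antibody and HRP secondary with ECL detection; blots re-probed for β-actin as loading control.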

SK-N-BE(2) [11] = test: Upregulation of NAGLU protein expression in human SK-NBE cells at 20 uM incubated for 24 hrs by western blot analysis; format: functional, cell-based; how it was run: as §2
[12] = system: Alpha-N-acetylglucosaminidase (Homo sapiens), P54802 [UNDEFINED MUTATION]; test: as §3, with “analysis relative to control” for “analysis”; format: cell-based; how it was run: as §4

Activity [1]: Active
Activity [8]: Active
Compound: Cl.OC[C@H]1[C@H](O)[C@@H](O)[C@H](O)CN1CCCCCOCC12CC3CC(CC(C3)C1)C2
Activity (HeLa): Active
inhibition (SK-N-BE(2) [2]): Active
Activity (SK-N-BE(2) [3]): inactive
Activity (SK-N-BE(2) [4]): inactive
Activity (SK-N-BE(2) [5]): inactive
Activity (IB3-1): Non-Toxic
Activity [6]: Non-Toxic
inhibition (SK-N-BE(2) [7]): Active
Activity (HaCaT): Non-Toxic
inhibition (Fibroblast [9]): Active
Activity (Fibroblast [10]): Active
Activity (SK-N-BE(2) [11]): Active

Activity [1]: Active
fold change (FC) [12]: 20
Compound: CCCCN1C[C@@H](O)[C@H](O)[C@@H](O)[C@@H]1CO.Cl
Activity (HeLa): Active
inhibition (SK-N-BE(2) [2]): Active
Activity (SK-N-BE(2) [3]): inactive
Activity (SK-N-BE(2) [4]): inactive
Activity (SK-N-BE(2) [5]): inactive
Activity (IB3-1): Non-Toxic
Activity [6]: Non-Toxic
inhibition (SK-N-BE(2) [7]): Active
Activity (HaCaT): Non-Toxic
inhibition (Fibroblast [9]): Active
Activity (Fibroblast [10]): Active
Activity (SK-N-BE(2) [11]): Active

Compound: COCCCCCCCCCN1C[C@@H](O)[C@H](O)[C@@H](O)[C@@H]1CO.Cl
Activity (HeLa): Active
Activity [1]: Active
inhibition (SK-N-BE(2) [2]): Active
Activity (SK-N-BE(2) [3]): inactive
Activity (SK-N-BE(2) [4]): inactive
Activity (SK-N-BE(2) [5]): inactive
Activity (IB3-1): Non-Toxic
Activity [6]: Non-Toxic
inhibition (SK-N-BE(2) [7]): Active
Activity (HaCaT): Non-Toxic
Activity [8]: Active
inhibition (Fibroblast [9]): Active
Activity (Fibroblast [10]): Active
Activity (SK-N-BE(2) [11]): Active

Activity [1]: Active
Activity [8]: Active
Compound: Cl.OC[C@@H]1NC[C@@H](O)[C@H](O)[C@H]1O
Activity (HeLa): Active
inhibition (SK-N-BE(2) [2]): Active
Activity (SK-N-BE(2) [3]): inactive
Activity (SK-N-BE(2) [4]): inactive
Activity (SK-N-BE(2) [5]): inactive
Activity (IB3-1): Non-Toxic
Activity [6]: Non-Toxic
inhibition (SK-N-BE(2) [7]): Active
Activity (HaCaT): Non-Toxic
inhibition (Fibroblast [9]): Active
Activity (Fibroblast [10]): Active
Activity (SK-N-BE(2) [11]): Active
